Marks after values point to notes of the source that are not given here.
Experiments:
hOCT2 [1] = target: T1, hOCT2 (Homo sapiens, UniProt O15244); experiment: ASP+-based fluorescence uptake inhibition assay, hOCT2; type: cell-based
T1 sequence (O15244 1-555): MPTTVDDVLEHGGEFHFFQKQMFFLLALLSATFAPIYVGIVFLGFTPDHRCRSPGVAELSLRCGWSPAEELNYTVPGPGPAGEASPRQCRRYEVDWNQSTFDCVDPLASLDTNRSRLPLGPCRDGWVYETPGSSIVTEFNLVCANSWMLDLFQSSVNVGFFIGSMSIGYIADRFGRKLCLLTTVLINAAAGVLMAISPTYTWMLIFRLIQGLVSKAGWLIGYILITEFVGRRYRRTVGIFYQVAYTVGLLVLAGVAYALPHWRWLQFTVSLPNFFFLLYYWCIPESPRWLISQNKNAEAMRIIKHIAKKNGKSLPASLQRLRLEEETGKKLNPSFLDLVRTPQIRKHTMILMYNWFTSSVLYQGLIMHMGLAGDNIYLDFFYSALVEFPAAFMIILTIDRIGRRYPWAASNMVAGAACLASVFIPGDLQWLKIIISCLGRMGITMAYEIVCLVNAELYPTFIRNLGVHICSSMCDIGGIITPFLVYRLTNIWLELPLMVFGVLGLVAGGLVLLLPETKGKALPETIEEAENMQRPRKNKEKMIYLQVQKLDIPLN

[2] = test system: hOCT1 stably transfected HEK293 cells; experiment: MTT cytotoxicity assay, hOCT1 cells; type: cell-based, human; conditions: for TC50 OCT1: MTT, 72 h, hOCT1 HEK293 cells, mean±SD of six experiments; for Fold increase over pcDNA5 OCT1: ratio of TC50 pcDNA5 to TC50 hOCT1 cells
hOCT3 [3] = target: T2, hOCT3 (Homo sapiens, UniProt O75751); experiment: ASP+-based fluorescence uptake inhibition assay, hOCT3; type: cell-based
T2 sequence (O75751 1-556): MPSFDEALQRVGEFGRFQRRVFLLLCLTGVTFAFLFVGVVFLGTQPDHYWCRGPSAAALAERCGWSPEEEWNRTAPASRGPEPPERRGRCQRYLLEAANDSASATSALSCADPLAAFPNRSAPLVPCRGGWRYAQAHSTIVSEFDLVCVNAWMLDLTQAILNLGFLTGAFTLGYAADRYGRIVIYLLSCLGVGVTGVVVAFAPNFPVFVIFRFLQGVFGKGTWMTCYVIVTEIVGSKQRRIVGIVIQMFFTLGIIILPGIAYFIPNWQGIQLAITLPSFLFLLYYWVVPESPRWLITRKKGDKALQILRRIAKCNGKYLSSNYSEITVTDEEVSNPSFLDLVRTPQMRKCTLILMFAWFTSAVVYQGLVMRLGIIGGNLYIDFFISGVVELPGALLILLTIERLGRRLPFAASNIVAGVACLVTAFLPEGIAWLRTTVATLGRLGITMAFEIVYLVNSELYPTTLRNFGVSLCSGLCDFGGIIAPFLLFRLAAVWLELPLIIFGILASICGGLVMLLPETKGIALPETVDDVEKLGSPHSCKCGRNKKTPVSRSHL

[4] = test system: hOCT3 stably transfected HEK293 cells; experiment: MTT cytotoxicity assay, hOCT3 cells; type: cell-based, human; conditions: for TC50 OCT3: MTT, 72 h, hOCT3 HEK293 cells, mean±SD of six experiments; for Fold increase over pcDNA5 OCT3: ratio of TC50 pcDNA5 to TC50 hOCT3 cells
hOCT1 [5] = target: T3, hOCT1 (Homo sapiens, UniProt O15245); experiment: ASP+-based fluorescence uptake inhibition assay, hOCT1; type: cell-based
T3 sequence (O15245 1-554): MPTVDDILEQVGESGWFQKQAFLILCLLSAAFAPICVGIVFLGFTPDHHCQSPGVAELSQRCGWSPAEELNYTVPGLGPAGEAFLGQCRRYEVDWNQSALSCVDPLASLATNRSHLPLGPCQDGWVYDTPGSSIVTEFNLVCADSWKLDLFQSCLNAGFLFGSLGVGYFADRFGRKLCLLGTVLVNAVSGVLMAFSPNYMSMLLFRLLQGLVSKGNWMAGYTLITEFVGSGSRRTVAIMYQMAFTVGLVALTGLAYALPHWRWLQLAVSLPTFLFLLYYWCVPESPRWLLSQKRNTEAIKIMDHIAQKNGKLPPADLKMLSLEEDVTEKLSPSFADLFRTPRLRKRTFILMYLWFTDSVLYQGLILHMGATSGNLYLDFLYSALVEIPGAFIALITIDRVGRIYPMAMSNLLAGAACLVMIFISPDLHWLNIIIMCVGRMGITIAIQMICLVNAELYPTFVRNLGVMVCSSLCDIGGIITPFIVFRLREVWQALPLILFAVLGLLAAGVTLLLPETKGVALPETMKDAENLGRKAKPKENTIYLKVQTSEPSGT

[6] = test system: hOCT2 stably transfected HEK293 cells; experiment: MTT cytotoxicity assay, hOCT2 cells; type: cell-based, human; conditions: for TC50 OCT2: MTT, 72 h, hOCT2 HEK293 cells, mean±SD of six experiments; for Fold increase over pcDNA5 OCT2: ratio of TC50 pcDNA5 to TC50 hOCT2 cells
[7] = test system: hOCT1-3 stably transfected HEK293 cells; experiment: MTT cytotoxicity assay, result stated across hOCT1-3 cells; conditions: compared to vector-transfected HEK293 cells
[8] = test system: pcDNA5 (control) stably transfected HEK293 cells; experiment: MTT cytotoxicity assay, pcDNA5 control cells; type: cell-based, human; conditions: 72 h, vector control HEK293 cells, mean±SD of six experiments
hOCT3 [9] = target: T2, hOCT3; experiment: β-Carboline uptake assay; type: in vitro ADME; conditions: 1 μM substrate, 30 minutes
Method in brief: (§1)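 Flp-in HEK293 cells stably expressing the transporter, with empty pcDNA5/FRT vector cells as control, were grown overnight at 100 000 cells/well on poly-L-ornithine-coated plastic. Cells were washed twice with HBSS, acclimated for 10 min at 37 °C, then given 1 µM substrate in HBSS for 30 min. Uptake was stopped with three ice-cold HBSS washes. Cells were lysed in acetonitrile with internal standard, and drug was quantified by ESI-positive LC-MS/MS and normalized to total protein (BCA).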

hOCT1 [10] = target: T3, hOCT1; experiment: β-Carboline uptake assay; type: in vitro ADME; conditions: 1 μM substrate, 30 minutes
Method in brief: as §1

[11] = single ingestion of Ayahuasca, healthy volunteers; ref Riba et al., 2012; cited from earlier work
[12] = human plasma; ref Ito et al., 2012; cited from earlier work
hOCT2 [13] = target: T1, hOCT2; conditions: read-out: Ki for hOCT2; hOCT2 expressed in HEK293 cells; ref Ito et al., 2012; cited from earlier work

Cn1c2c(c3ccccc31)CC[N+](C)=C2.[I-] [2,9-dimethyl-4,9-dihydro-3Hβ-carbolin-2-ium, iodide]
IC50 (hOCT2 [1]): 524 ± 88 nM | TC50 OCT1 [2]: 119 ± 33 µM | Fold increase over pcDNA5 OCT1 [2]: 1.1 fold | IC50 (hOCT3 [3]): 7.3 ± 0.5 µM | TC50 OCT3 [4]: 80.6 ± 7.2 µM | Fold increase over pcDNA5 OCT3 [4]: 1.6 fold | IC50 (hOCT1 [5]): 40.4 ± 2.4 µM | TC50 OCT2 [6]: 117 ± 22 µM | Fold increase over pcDNA5 OCT2 [6]: 1.1 fold | Effect of hOCT1-3 expression on cytotoxicity (in words) [7]: no significant effect | TC50 pcDNA5 [8]: 127 ± 18 µM

COc1ccc2c3c([nH]c2c1)C(C)=NCC3 [Harmaline, 4,9-dihydro-7-methoxy-1-methyl-3H-pyrido[3,4-b] indole]
Accumulation in hOCT3 transfected cells relative to vector cells (hOCT3 [9]): ~ 2 fold | TC50 OCT1 [2]: 23.0 ± 5.1 µM | Fold increase over pcDNA5 OCT1 [2]: 1.0 fold | IC50 (hOCT3 [3]): 4.76 ± 0.46 µM | TC50 OCT3 [4]: 33.1 ± 8.2 µM | Fold increase over pcDNA5 OCT3 [4]: 0.69 fold | IC50 (hOCT1 [5]): 27.6 ± 3.8 µM | TC50 OCT2 [6]: 35.5 ± 3.8 µM | Fold increase over pcDNA5 OCT2 [6]: 0.65 fold | Accumulation in hOCT1 transfected cells relative to vector cells (hOCT1 [10]): ~ 2 fold | Effect of hOCT1-3 expression on cytotoxicity (in words) [7]: no significant effect | TC50 pcDNA5 [8]: 23.0 ± 3.6 µM | Plasma concentration after Ayahuasca [11]: mid to high nanomolar range

COc1ccc2c(c1)[nH]c1c(C)nccc12 [Harmine, 7-methoxy-1-methyl-9H-pyrido[3,4-b] indole]
TC50 OCT1 [2]: 2.55 ± 0.26 µM | IC50 (hOCT3 [3]): 17.7 ± 1 µM | TC50 OCT3 [4]: 2.81 ± 0.23 µM | IC50 (hOCT1 [5]): 23.1 ± 2.8 µM | TC50 OCT2 [6]: 3.01 ± 0.41 µM | Effect of hOCT1-3 expression on cytotoxicity (in words) [7]: no significant effect | TC50 pcDNA5 [8]: 2.87 ± 0.47 µM

C[n+]1ccc(-c2ccccc2)cc1 [MPP+, 1-methyl-4-phenylpyridinium]
TC50 OCT1 [2]: 3.88±0.38 ^a μM | Fold increase over pcDNA5 OCT1 [2]: 16.4 fold | TC50 OCT3 [4]: 5.86±0.68 ^a μM | Fold increase over pcDNA5 OCT3 [4]: 10.9 fold | TC50 OCT2 [6]: 7.16±0.75 ^a μM | Fold increase over pcDNA5 OCT2 [6]: 8.9 fold | TC50 pcDNA5 [8]: 63.6 ± 12.7 µM

C[n+]1ccc2c(c1)[nH]c1ccccc12.[I-] [Norharmanium, 2-methyl-9H-β-carboline-2-ium, iodide]
TC50 OCT1 [2]: 9.05±2.54 ^a μM | Fold increase over pcDNA5 OCT1 [2]: 13.1 fold | IC50 (hOCT3 [3]): 13.1 ± 0.1 µM | TC50 OCT3 [4]: 10.8±1.4 ^a μM | Fold increase over pcDNA5 OCT3 [4]: 11.0 fold | IC50 (hOCT1 [5]): 70.5 ± 6.6 µM | TC50 OCT2 [6]: 13.4±2.4 ^a μM | Fold increase over pcDNA5 OCT2 [6]: 8.9 fold | Effect of hOCT1-3 expression on cytotoxicity (in words) [7]: greatly increased toxicity | TC50 pcDNA5 [8]: 119 ± 18 µM

CN/C(=N/CCSCc1nc[nH]c1C)NC#N [cimetidine]
Clinically encountered concentrations in plasma [12]: 2.0 to 3.6 µM | Ki (hOCT2 [13]): 95 to 146 µM
